For data set [1], the system named is Staphylococcus aureus. The data set is described as follows: Antibacterial activity against Staphylococcus aureus ATCC 25923 assessed as inhibition of bacterial growth incubated for 18 to 20 hrs by broth microdilution method. Format: functional. Particulars: time 18-20 hrs. In a few lines:
(§1)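 Broth microdilution per CLSI. Inoculum at 0.5 McFarland, diluted in cation-adjusted Mueller Hinton broth to about 5 × 10^5 CFU/mL. Serial compound dilutions incubated aerobically at 37° C for 18–20 hours. MIC taken as the lowest concentration completely inhibiting visible growth.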

Data set [2] has as its system Staphylococcus aureus. Kind of data set: Antibacterial activity against Staphylococcus aureus MRSA ATCC 33592 assessed as inhibition of bacterial growth incubated for 18 to 20 hrs by broth microdilution method. Format: functional. The settings on record: time 18-20 hrs. In a few lines: as §1
Data set [3] in a line: Toxicity in Balb/c mouse infected with methicillin-resistant Staphylococcus aureus USA300 assessed as chronic inflammatory response at 25 mg/kg, ip administered 2 days post infection twice daily and measured after 5 days post compound treatment by H and E staining based histopathological analysis. Format: organism-based. The settings on record: in vivo, 120 h, time 5 day.

Data set [4] in a line: Toxicity in Balb/c mouse infected with methicillin-resistant Staphylococcus aureus USA300 assessed as necrosis at 25 mg/kg, ip administered 2 days post infection twice daily and measured after 5 days post compound treatment by H and E staining based histopathological analysis. Format: organism-based. The settings on record: in vivo, 120 h, time 5 day.
A short description of data set [5]: Toxicity in Balb/c mouse infected with methicillin-resistant Staphylococcus aureus USA300 assessed as hemorrhage at 25 mg/kg, ip administered 2 days post infection twice daily and measured after 5 days post compound treatment by H and E staining based histopathological analysis. It counts as organism-based. Particulars: in vivo, 120 h, time 5 day.
The nature of data set [6]: In vivo antibacterial activity against methicillin-resistant Staphylococcus aureus USA300 infected Balb/c mouse model assessed as reduction in bacterial infection in skin wounds at 25 mg/kg , ip administered 2 days post infection once daily and measured after 5 days post compound treatment by histopathological analysis. Particulars: time 5 day. More on the design: scale not given: the % may be the effect or the level left.

A short description of data set [7]: Toxicity in Balb/c mouse infected with methicillin-resistant Staphylococcus aureus USA300 assessed as hemorrhage administered topically twice daily 2 days post infection and measured after 5 days post compound treatment by H and E staining based histopathological analysis. Particulars: in vivo, topical_or_ocular, 120 h, time 5 day. The gist of the method:
(§2)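 MRSA USA300-infected punch wounds in mice, n=5. Topical 2% agent or petroleum jelly vehicle twice daily from day 2 for 5 days. The left wound was formalin-fixed, cut into 4-μm sections and H&E-stained. Whole slides were scanned and assessed by a board-certified veterinary pathologist for necrosis, inflammation, haemorrhage and related features.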

The nature of data set [8]: Toxicity in Balb/c mouse infected with methicillin-resistant Staphylococcus aureus USA300 assessed as necrosis administered topically twice daily 2 days post infection and measured after 5 days post compound treatment by H and E staining based histopathological analysis. The settings on record: in vivo, topical_or_ocular, 120 h, time 5 day. The gist of the method: as §2

Data set [9] in a line: Toxicity in Balb/c mouse infected with methicillin-resistant Staphylococcus aureus USA300 assessed as chronic inflammatory response administered topically twice daily 2 days post infection and measured after 5 days post compound treatment by H and E staining based histopathological analysis. The settings on record: in vivo, topical_or_ocular, 120 h, time 5 day. In a few lines:
as §2

Data set [10] in a line: In vivo antibacterial activity against methicillin-resistant Staphylococcus aureus USA300 infected in Balb/c mouse model assessed as reduction in bacterial infection in skin wounds administered topically twice daily 2 days post infection and measured after 5 days post compound treatment by CFU counting. Particulars: time 5 day. Set-up: scale not given: the % may be the effect or the level left.

In brackets after ≈: the same amount, converted by molar mass. Some results are limits rather than exact numbers.

Consider `O=C(Nc1nnc(-c2ccc(C(F)(F)F)cc2)o1)c1ccc(S(=O)(=O)N2CCCC2)cc1`, for which the MIC in the data set with Staphylococcus aureus [1] and in the data set on Staphylococcus aureus [2] was 2 µg/mL (≈ 4.29 µM) in each case.

For the molecule `CN(C)S(=O)(=O)c1ccc(C(=O)Nc2nnc(-c3ccc(C(F)(F)F)cc3)o2)cc1`, the MIC with Staphylococcus aureus [1] and in the data set with Staphylococcus aureus [2] was 16 µg/mL (≈ 36.3 µM) each time.

Consider `C[C@@H]1C[C@H](C)CN(S(=O)(=O)c2ccc(C(=O)N(C)c3nnc(-c4ccc(C(F)(F)F)cc4)o3)cc2)C1`, for which the MIC in the data set with Staphylococcus aureus [1] and with Staphylococcus aureus [2] was over 64 µg/mL each time.

`CCC[C@@H]1C[C@@H](C(=O)N[C@@H]([C@H]2O[C@H](SC)[C@H](O)[C@@H](O)[C@H]2O)[C@H](C)Cl)N(C)C1` [CLINDAMYCIN]: the Activity entry is recorded as “Toxic” in data set [3], “Toxic” in data set [4], “Toxic” in [5] and 93.4% in data set [6].

`O=C(Nc1nnc(-c2ccc(C(F)(F)F)cc2)o1)c1ccc(S(=O)(=O)N2C[C@@H]3CC[C@H]2C3)cc1`: the minimal inhibitory concentration (MIC) in the data set with Staphylococcus aureus [1] and in the data set on Staphylococcus aureus [2] was 2 µg/mL (≈ 4.06 µM) throughout.

For `CC1CCN(S(=O)(=O)c2ccc(C(=O)Nc3nnc(-c4ccc(C(F)(F)F)cc4)o3)cc2)CC1`, the MIC in the data set with Staphylococcus aureus [1] and in the data set on Staphylococcus aureus [2] was 1 µg/mL (≈ 2.02 µM) each time.

With `O=C(Nc1nnc(-c2ccc(C(F)(F)F)cc2)o1)c1ccc(S(=O)(=O)N2CCCCC2)cc1`, the MIC in the data set on Staphylococcus aureus [1] and with Staphylococcus aureus [2] was 2 µg/mL (≈ 4.16 µM) each time.

Take `CC1CCCN(S(=O)(=O)c2ccc(C(=O)Nc3nnc(-c4ccc(C(F)(F)F)cc4)o3)cc2)C1` (stereo unspecified): the MIC with Staphylococcus aureus [1] and with Staphylococcus aureus [2] was 2 µg/mL (≈ 4.04 µM) throughout.

As for `C/C(=C\C(=O)OCCCCCCCCC(=O)O)C[C@@H]1OC[C@H](C[C@@H]2O[C@H]2[C@@H](C)[C@H](C)O)[C@@H](O)[C@H]1O` [MUPIROCIN], the Activity result in [7] is recorded as “Toxic”; in data set [8], “Toxic”; in data set [9], “Toxic”; in [10] it was 98.8%.

For the molecule `CC1CCCCN1S(=O)(=O)c1ccc(C(=O)Nc2nnc(-c3ccc(C(F)(F)F)cc3)o2)cc1` (stereo unspecified), the MIC with Staphylococcus aureus [1] and in the data set on Staphylococcus aureus [2] was 2 µg/mL (≈ 4.04 µM) in each case.

For the molecule `O=C(Nc1nnc(-c2ccc(C(F)(F)F)cc2)o1)c1ccc(S(=O)(=O)NC2CC2)cc1`, the MIC in the data set on Staphylococcus aureus [1] and in the data set with Staphylococcus aureus [2] was 4 µg/mL (≈ 8.84 µM) in each case.

For the origin of these results see ChEMBL document CHEMBL5154895, “Mechanistic Studies and In Vivo Efficacy of an Oxadiazole-Containing Antibiotic” (J Med Chem, 2022).
